Data reported in ChEMBL document CHEMBL1123337, “Synthesis and antiinflammatory/analgesic activities of 11H-dibenzo[b, e,][1,4]dioxepinacetic acids” (J Med Chem, 1986).

How the values were obtained:
Type in all cases: functional
Rattus norvegicus [1] = assay: Antiinflammatory activity was evaluated by the inhibition of rat carrageenan foot edema (CFE) assay at the dose of 1 mg/kg
Outline: (§1)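 Rats, six per dose. Oral dosing 1 h before carrageenan injection, as a suspension in 0.25% (w/v) agar in water, 3.0 mL per animal. Hindpaw volume read by mercury displacement just after injection and 3 h later. Percent inhibition of mean swelling relative to vehicle controls; unpaired Student's t test.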

Rattus norvegicus [2] = assay: Antiinflammatory activity was evaluated by the inhibition of rat carrageenan foot edema (CFE) assay at the dose of 10 mg/kg; outline: as §1
Rattus norvegicus [3] = assay: Antiinflammatory activity was evaluated by the inhibition of rat carrageenan foot edema (CFE) assay at the dose of 3 mg/kg; outline: as §1
Rattus norvegicus [4] = assay: Gastric haemorrhage at the dose of 10 mg/kg expressed as the number of rats with lesions per 6 number of rats
Outline: (§2)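 Male Sprague-Dawley rats, 120–200 g, six per group, weight-sorted and fasted overnight. Given orally as a suspension in 0.5% methocal. Killed by CO2 4 h later. Stomachs everted and washed, and mucosal lesions counted visually under 3× magnification. Scored as rats with lesions per total, with lesions per animal.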

Rattus norvegicus [5] = assay: Gastric haemorrhage at the dose of 30 mg/kg expressed as the number of rats with lesions per 6 number of rats (lesions per animal=1.7); outline: as §2
Rattus norvegicus [6] = assay: Compound was evaluated for the effective dose required for the inhibition of rat carrageenan foot edema (CFE) assay
Mus musculus [7] = assay: Analgesic activity determined by its ability to inhibit phenylbenzoquinone (PBQ, ip) induced abdominal writhing at dose of 30 mg/kg; details: Abdomen
Outline: (§3)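 Male CD mice, 18–22 g, groups of 10, fasted overnight. Dosed orally in 1% methylcellulose 60 min before ip phenylbenzoquinone (2 mg/kg, 0.02% aqueous). Writhes (abdominal contractions, lordosis, hindlimb extension) counted over 10 min, starting 5 min after PBQ. Group means and standard errors taken; percent inhibition calculated against vehicle controls.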

Mus musculus [8] = assay: Analgesic activity determined by its ability to inhibit phenylbenzoquinone (PBQ, ip) induced abdominal writhing at dose of 10 mg/kg; details: Abdomen; outline: as §3
Rattus norvegicus [9] = assay: Gastric haemorrhage at the dose of 10 mg/kg expressed as the number of rats with lesions per 6 number of rats (lesions per animal=4.2); outline: as §2
Rattus norvegicus [10] = assay: Gastric haemorrhage at the dose of 30 mg/kg expressed as the number of rats with lesions per 6 number of rats; outline: as §2
Mus musculus [11] = assay: Analgesic activity determined by its ability to inhibit phenylbenzoquinone (PBQ, ip) induced abdominal writhing at dose of 3 mg/kg; details: Abdomen; outline: as §3

| Structure (SMILES) | inhibition in vivo at 1 mg/kg (Rattus norvegicus [1]) [%] | inhibition in vivo at 10 mg/kg (Rattus norvegicus [2]) [%] | inhibition in vivo at 3 mg/kg (Rattus norvegicus [3]) [%] | inhibition in vivo at 30 mg/kg (Mus musculus [7]) [%] | other results |
| --- | --- | --- | --- | --- | --- |
| CC(=O)NCCOC(=O)C(C)c1ccc2c(c1)Oc1ccccc1CO2 (stereo not drawn) | 7 | 28 | 15 |  |  |
| COC(=O)C(C)c1ccc2c(c1)Oc1ccccc1CO2 (stereo not drawn) | 23 | 56 | 32 |  | No. of rats with lesions (Rattus norvegicus [4]): 0; No. of rats with lesions (Rattus norvegicus [5]): 5 |
| O=C(O)Cc1ccc2c(c1)OCc1ccccc1C2=O [OXEPINAC] |  |  |  |  | ED50 (Rattus norvegicus [6]): 3.7 mg/kg |
| O=C(O)Cc1ccc2c(c1)OCc1ccccc1O2 | 28 | 49 | 53 |  |  |
| CC(CO)c1ccc2c(c1)Oc1ccccc1CO2 (stereo not drawn) | 9 | 45 | 19 |  |  |
| O=C(O)Cc1ccc2c(c1)Oc1cc(Cl)ccc1CO2 | 11 | 5 | 19 | 26 |  |
| CC(C(=O)O)c1ccc2c(c1)Oc1ccccc1CO2 (stereo not drawn) | 21 | 42 | 27 | 91 | inhibition in vivo at 10 mg/kg (Mus musculus [8]): 70%; No. of rats with lesions (Rattus norvegicus [9]): 5; No. of rats with lesions (Rattus norvegicus [10]): 6; inhibition in vivo at 3 mg/kg (Mus musculus [11]): 38% |
| Cc1cc(CC(=O)O)n(C)c1C(=O)c1ccc(Cl)cc1 [ZOMEPIRAC] | 61 |  | 82 | 91 |  |
| O=C(O)Cc1ccc2c(c1)Oc1ccc(Cl)cc1CO2 | 21 | 28 | 23 | 82 |  |
| CCC(=O)OC(C)OC(=O)C(C)c1ccc2c(c1)Oc1ccccc1CO2 (stereo not drawn) | 6 | 12 | 15 |  |  |
| O=C(O)Cc1ccc2c(c1)Oc1ccccc1CO2 | 24 | 40 | 10 | 26 |  |
| O=C(O)Cc1ccc2c(c1)COc1ccccc1O2 | 12 | 16 | 9 | 37 |  |
| CC(C(=O)O)c1ccc2c(c1)OCc1ccccc1O2 (stereo not drawn) | 43 | 43 | 45 | 70 |  |
| CC(=O)Nc1ccc2c(c1)COc1ccc(CC(=O)O)cc1O2 | 35 | 23 | 16 | -55 |  |
| O=C(O)Cc1ccc2c(c1)Oc1ccccc1OC2 |  | 5 | 6 |  |  |
| COc1ccc2c(c1)c(CC(=O)O)c(C)n2C(=O)c1ccc(Cl)cc1 [INDOMETHACIN] | 33 | 67 | 56 |  |  |
